According to ChEMBL document CHEMBL3044962, “Characterization of the antifungal activity on Botrytis cinerea of the natural diterpenoids kaurenoic acid and 3beta-hydroxy-kaurenoic acid” (2004):
Activity calls are given as the source filed them. The rule behind the calls is not given here.

How the values were obtained:
Botrytis cinerea [1] = assay: Antifungal activity against Botryotinia fuckeliana inoculated in tomato leaf assessed as reduction in lesion area at 40 ug/ml after 4 days (Rvb =9.7 +/- 1.8 mm2 ); assay type: functional
Botrytis cinerea [2] = assay: Antifungal activity against Botryotinia fuckeliana grown in malt-yeast extract medium assessed as inhibition of mycelial growth at 40 to 160 ug/ml; assay type: functional
How it was run: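 Strain G29 conidia at final 3 × 10^5 conidia/mL in malt-yeast extract medium or liquid minimum medium with 1% glucose. Diterpenoids added from methanol at final 40 µg/mL, methanol evaporated before inoculation. Grown in dark at 22 °C for 5 days. Mycelial wet weight gives % inhibition relative to methanol control. ≥5 independent experiments, mean ± SD.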

Botrytis cinerea [3] = assay: Antifungal activity against Botryotinia fuckeliana grown assessed as induction of production of p-nitrophenyl butyrate esterase after 20 days relative to control; assay type: functional
How it was run: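 Ground pregrown mycelium (3 days, malt-yeast, 22 °C) moved to minimum medium with 1% cutin or 1% pectin plus diterpenoid at 40 µg/mL, 22 °C. Filtrates sampled over 30 days. Esterase measured with 0.62 mM p-nitrophenylbutyrate in 100 mM sodium phosphate pH 8.0 with Triton X-100, 10 min at 22 °C, A405. 1 U releases 1 µmol p-nitrophenol/min.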

Botrytis cinerea [4] = assay: Antifungal activity against Botryotinia fuckeliana assessed as inhibition of mycelial growth at 40 to 160 ug/ml up to 6 days; assay type: functional, organism-based
Botrytis cinerea [5] = assay: Antifungal activity against Botryotinia fuckeliana assessed as reduction in mycelial growth rate at 40 to 160 ug/ml up to 9 days (reference value: 1.82 cm/day); assay type: functional
Botrytis cinerea [6] = assay: Antifungal activity against Botryotinia fuckeliana grown assessed as membrane leakage measuring efflux of phosphorus at 100 ug/ml after 6 hr by ICP-OES analysis; assay type: functional, organism-based
How it was run: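 Pregrown mycelia held in 5 mM Tris-HCl pH 7.0 with diterpenoid at final 100 µg/mL (or methanol control) at 22 °C for 6 or 24 h. Phosphorus in the bathing medium measured by ICP-OES. Saponins (100 mg/mL in 10 mM sodium acetate pH 4.5, 6 h) served as positive control. ≥5 experiments, mean ± SD, ANOVA with LSD (P ≤ 0.05).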

Botrytis cinerea [7] = assay: Antifungal activity against Botryotinia fuckeliana grown assessed as induction of production of laccase after 10 days relative to control; assay type: functional
How it was run: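 Mycelium pregrown 3 days at 22 °C in malt-yeast liquid, ground with glass beads and transferred to minimum medium with 1% pectin plus diterpenoid at 40 µg/mL. Culture filtrate taken at day 10. Laccase read with 0.1 mM syringaldazine in 50 mM sodium phosphate pH 6.0, 15 min at 22 °C, A530. 1 U = 0.1 absorbance increase per min. ≥5 experiments, ANOVA/LSD.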

Botrytis cinerea [8] = assay: Antifungal activity against Botryotinia fuckeliana assessed as inhibition of mycelial growth at 40 to 160 ug/ml up to 7 days; assay type: functional, organism-based

C=C1C[C@@]23CC[C@H]4[C@@](C)(CCC[C@@]4(C)C(=O)O)[C@@H]2CC[C@@H]1C3 [KAURENOIC ACID]
Activity (Botrytis cinerea [1]): 7.5 mm2
growth inhibition (GI) (Botrytis cinerea [2]): inactive
Ratio (Botrytis cinerea [3]): 2
growth inhibition (GI) (Botrytis cinerea [4]): Active
GI (Botrytis cinerea [5]): 1.49 cm/day
Activity (Botrytis cinerea [6]): Active
Activity (Botrytis cinerea [7]): Active
growth inhibition (GI) (Botrytis cinerea [8]): Active
